Data as given in ChEMBL document CHEMBL2016546, “Synthesis, characterization, molecular docking and cytotoxic activity of novel plumbagin hydrazones against breast cancer cells” (Bioorg Med Chem Lett, 2012).
Activity calls are given as the source filed them. The calls are words filed in the database; no cut-off is given here.

Experiments:
[1] = test system: MCF7; assay: Antiproliferative activity against ER-positive human MCF7 cells after 48 hrs by MTT assay; conditions: MCF7, 48 h
[2] = test system: MDA-MB-468; assay: Antiproliferative activity against ER-negative human MDA-MB-468 cells after 48 hrs by MTT assay; type: functional, cell-based; conditions: MDA-MB-468, 48 h
How it was run: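 MDA-MB-468 cells plated at 3 × 10³/well in medium containing 10% fetal calf serum, penicillin (50 U/mL) and streptomycin, at 37 °C under 5% CO₂. DMSO-dissolved compounds were added 24 h post-seeding and exposure lasted 48 h. MTT (0.5 mg/mL) was applied for 2 h at 37 °C, then DMSO for 30 min at room temperature. Eight wells per treatment, at least three independent repeats.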

[3] = target: Transcription factor p65 (Homo sapiens) (UniProt Q04206); assay: Inhibition of NFkappaB p65 subunit expression in human MDA-MB-231 cells at 1.5 uM after 48 hrs by Western blot analysis; type: cell-based
How it was run: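 MDA-MB-231 cells were exposed to compounds for 48 h, with a vehicle-treated control. NF-κB p65 subunit levels were detected by Western blot, using β-actin as the protein loading control.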

[4] = Partition coefficient, log P pf the compound; type: physicochemical; conditions: octanol/water
[5] = test system: MDA-MB-231; assay: Antiproliferative activity against ER-negative human MDA-MB-231 cells after 48 hrs by MTT assay; conditions: MDA-MB-231, 48 h

Sequence of Transcription factor p65 (Homo sapiens) (Q04206 whole entry): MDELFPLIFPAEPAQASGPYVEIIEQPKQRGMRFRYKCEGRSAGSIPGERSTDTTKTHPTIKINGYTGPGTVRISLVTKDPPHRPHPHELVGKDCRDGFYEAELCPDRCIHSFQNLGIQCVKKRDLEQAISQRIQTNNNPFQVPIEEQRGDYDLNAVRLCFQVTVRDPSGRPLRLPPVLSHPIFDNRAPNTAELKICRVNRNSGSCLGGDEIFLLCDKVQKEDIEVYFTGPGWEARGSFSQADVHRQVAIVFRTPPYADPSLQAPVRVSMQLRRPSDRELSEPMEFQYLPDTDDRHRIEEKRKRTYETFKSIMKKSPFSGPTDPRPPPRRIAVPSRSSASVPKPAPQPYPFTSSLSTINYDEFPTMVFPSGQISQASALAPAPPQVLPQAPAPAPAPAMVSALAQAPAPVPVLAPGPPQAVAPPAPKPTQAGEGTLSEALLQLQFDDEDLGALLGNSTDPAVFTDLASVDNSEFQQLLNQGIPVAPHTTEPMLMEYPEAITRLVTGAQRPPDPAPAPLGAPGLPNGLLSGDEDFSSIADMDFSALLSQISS

## CC1=C/C(=N\NC(=O)c2ccncc2)c2c(O)cccc2C1=O
[1]
  IC50: 6.2 µM
[2]
  IC50: 3.3 µM
[3]
  inhibition: Active
[4]; read-out: logP
  logP: 2.86
[5]
  IC50: 3.3 µM

## CC1=CC(=O)c2c(O)cccc2C1=O [PLUMBAGIN]
[1]
  IC50: 5.5 µM
[2]
  IC50: 2.5 µM
[3]
  inhibition: Active
[4]
  logP: 0.89
[5]
  IC50: 3.5 µM

## CC1=C/C(=N\NC(=O)c2ccccc2)c2c(O)cccc2C1=O
[1]
  IC50: 2.8 µM
[2]
  IC50: 2 µM
[3]
  inhibition: Active
[4]; read-out: logP
  logP: 4
[5]
  IC50: 2.1 µM

## CC1=C/C(=N\NC(=O)c2cccnc2)c2c(O)cccc2C1=O
[1]
  IC50: 2.7 µM
[2]
  IC50: 1.9 µM
[3]
  inhibition: Active
[4]; read-out: logP
  logP: 3.13
[5]
  IC50: 1.9 µM

## CC1=C/C(=N\NC(=O)c2ccccc2O)c2c(O)cccc2C1=O
[1]
  IC50: 5.3 µM
[2]
  IC50: 2.9 µM
[3]
  inhibition: Active
[4]; read-out: logP
  logP: 4.17
[5]
  IC50: 3.8 µM
